ChEMBL document CHEMBL3259802, “Anticonvulsant evaluation of clubbed indole-1,2,4-triazine derivatives: a synthetic approach” (Eur J Med Chem, 2014)

Key:
[1] = Neurotoxicity in ip dosed Swiss albino mouse measured during phase 2 trials by rotarod test; assay type: toxicity, organism-based; conditions: in vivo
Method in brief: (§1)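 Phase II quantitation: groups of six mice given a range of i.p. doses until at least three points fell within 10–90% seizure protection (MES or scPTZ) or rotarod neurotoxicity, tested at time of peak effect.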

Mus musculus [2] = test: Anticonvulsant activity in Swiss albino mouse assessed as time duration of hind limb tonic extenstion at 100 mg/kg, po administered 60 mins prior to maximal electroshock exposure by MES test (reference value: 16.20 +/- 0.50 secs); assay type: functional, Hindlimb
Method in brief: (§2)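 Mice (n=6/group) dosed orally at 100 mg/kg in 0.5% sodium carboxymethylcellulose 60 min before maximal electroshock (150 mA, 0.2 s, corneal electrodes). Duration of hind limb tonic extension noted; abolition scored as protection (% protected). Vehicle controls; mean ± SEM, one-way ANOVA followed by Dunnett's method.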

Mus musculus [3] = test: Anticonvulsant activity in ip dosed Swiss albino mouse assessed as protection against maximal electroshock-induced tonic-clonic seizure spread measured after 0.5 hrs by MES test; assay type: functional; conditions: read-out: MED
Method in brief: (§3)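 Swiss albino mice pre-screened 24 h earlier with 50 mA, 60 Hz, 0.2 s corneal shock; saline drop in eyes. Compounds in 0.5% sodium carboxymethylcellulose given i.p. at 30, 100 and 300 mg/kg; MES applied after 0.5 h and 4 h. Protection = abolition of hind limb tonic extensor component in half or more of four mice.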

Rattus norvegicus [4] = test: Increase in GABA level in Wistar rat whole brain at 100 mg/kg, ip after 2 hrs measured per 100 mg of tissue (reference value: 46.8 +/- 6.03 ug); assay type: functional; conditions: route intraperitoneal
Method in brief: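 Adult Wistar rats, six per group, given 100 mg/kg i.p. (clobazam 30 mg/kg p.o. reference); decapitated 2 h later, whole brains put into ice-cold 80% ethanol and GABA determined enzymatically in tissue extracts. Mean ± SEM; Student's t test versus control.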

Mus musculus [5] = test: Anticonvulsant activity in ip dosed Swiss albino mouse assessed as protection against maximal electroshock-induced tonic-clonic seizure spread measured after 4 hrs by MES test; assay type: functional; conditions: read-out: MED; method in brief: as §3
Mus musculus [6] = test: Neurotoxicity in Swiss albino mouse assessed as minimal motor impairment at 300 mg/kg, ip after 0.5 hrs by rotarod test; assay type: toxicity, organism-based; parameters: dose 300 mg/kg, route intraperitoneal; conditions: in vivo
Method in brief: (§4)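 Rotarod minimal motor impairment: mice trained on 3.2 cm rod at 10 rpm; i.p. doses of 30, 100 and 300 mg/kg, four mice each, tested at 0.5 h and 4 h. Neurotoxicity = failure to stay on rod at least 1 min in each of three trials.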

Mus musculus [7] = test: Anticonvulsant activity in ip dosed Swiss albino mouse assessed as protection against pentylenetetrazole-induced seizures after 0.5 hrs; assay type: functional; conditions: read-out: MED
Method in brief: (§5)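 Compounds in 0.5% sodium carboxymethylcellulose injected i.p. at 30, 100, 300 mg/kg (four mice per dose); at 0.5 h or 4 h, pentylenetetrazol 70 mg/kg given s.c. as 0.5% solution in posterior midline. Observation 30 min; absence of clonic spasm in half or more of animals scored as protection.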

Mus musculus [8] = test: Anticonvulsant activity in ip dosed Swiss albino mouse assessed as protection against pentylenetetrazole-induced seizures after 4 hrs; assay type: functional; conditions: read-out: MED; method in brief: as §5
Mus musculus [9] = test: Anticonvulsant activity in Swiss albino mouse assessed as protection against maximal electroshock-induced seizures at 100 mg/kg, po administered 60 mins prior to maximal electroshock exposure by MES test; assay type: functional; method in brief: as §2
Rattus norvegicus [10] = test: Increase in GABA level in Wistar rat whole brain at 30 mg/kg, po for 7 days measured at 4 hrs after last drug dose per 100 mg of tissue (reference value: 49.2 +/- 3.01 ug); assay type: functional
Mus musculus [11] = test: Neurotoxicity in Swiss albino mouse assessed as motor impairment at 100 mg/kg, po by rotarod test; assay type: toxicity, organism-based; parameters: dose 100 mg/kg, route oral; conditions: in vivo
Method in brief: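 Mice trained on rotarod (3.2 cm, 10 rpm) received 100 mg/kg orally in 0.5% sodium carboxymethylcellulose; neurotoxicity scored as percentage of animals failing to keep equilibrium on rod for 60 s.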

Mus musculus [12] = test: Neurotoxicity in Swiss albino mouse assessed as minimal motor impairment at 300 mg/kg, ip after 4 hrs by rotarod test; assay type: toxicity, organism-based; parameters: dose 300 mg/kg, route intraperitoneal; conditions: in vivo; method in brief: as §4
Mus musculus [13] = test: Anticonvulsant activity in ip dosed Swiss albino mouse assessed as protection against maximal electroshock-induced seizure measured at the time of peak effect during phase 2 trials by MES test; assay type: functional; method in brief: as §1
Rattus norvegicus [14] = test: Increase in GABA level in Wistar rat whole brain at 30 mg/kg, po after 2 hrs measured per 100 mg of tissue (reference value: 46.8 +/- 6.03 ug); assay type: functional

NC1NC(=S)NN=C1n1c(-c2ccccc2)c(S(N)(=O)=O)c2cc(F)ccc21 (stereo not drawn)
TD50 [1]: 225 mg/kg

NC1NC(=S)NN=C1n1c(-c2ccccc2)c(C(=O)O)c2cc([N+](=O)[O-])ccc21 (stereo not drawn)
TD50 [1]: 180 mg/kg

NC(=O)c1c(-c2ccccc2)n(C2=NNC(=S)NC2N)c2ccc([N+](=O)[O-])cc12 (stereo not drawn)
TD50 [1]: 125 mg/kg | Time (Mus musculus [2]): 12.7 s | minimal effective dose (Mus musculus [3]): 30 mg/kg | Activity (Rattus norvegicus [4]): 85.4 µg | minimal effective dose (Mus musculus [5]): 30 mg/kg | Activity (Mus musculus [6]): Non-toxic | minimal effective dose (Mus musculus [7]): 300 mg/kg | minimal effective dose (Mus musculus [8]): 300 mg/kg | Activity (Mus musculus [9]): 50% | Activity (Rattus norvegicus [10]): 88.4 µg | Activity (Mus musculus [11]): Non-toxic | Activity (Mus musculus [12]): Non-toxic | ED50 (Mus musculus [13]): 24 mg/kg

CN1C(=O)CC(=O)N(c2ccccc2)c2cc(Cl)ccc21 [CLOBAZAM]
Activity (Rattus norvegicus [14]): 101 µg | Activity (Rattus norvegicus [10]): 110 µg

NC1NC(=S)NN=C1n1c(-c2ccccc2)c(S(N)(=O)=O)c2cc(Cl)ccc21 (stereo not drawn)
TD50 [1]: 185 mg/kg
